procasp7 counter – counter-screen: procaspase-7 (human) activation. AID 463210. recombinant procaspase-7, Ac-DEVD-pNA absorbance 405 nm; D23A/D198A/D206A triple mutant, cannot self-cleave; scale: DMSO 0, 5 µM enzyme 100. P55210. 330,000 compounds, 0.093% hits. activation, % at 8.5 µM;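 active = percent activation above the screen-wide mean plus 3 SD, cut at about 25% in these data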
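Assay system: Uncleavable procaspase-7 mutant enzyme | Input: 2 µM procaspase-7 mutant as dispensed | Timing: 1 h compound preincubation, 2 h substrate cleavage, 25 °C | Repeats: One well per compound | Control set: DMSO wells as 0%, DMSO with 5 µM added PC-7 as 100% | Technique: Epi-absorbance of released pNA at 405 nm, two timepoints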
PREPL inhibitor – inhibits the human prolyl oligopeptidase-like enzyme | 320,000 compounds, 0.68% hits | Q4J6C6 | recombinant PREPL, fluorescence polarization activity-based probe | inhibition, % at 5.96 µM;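 note: 0% = enzyme with DMSO and 100% = wells lacking enzyme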
LYPLA2 inh – LYPLA2 (human) inhibition in PME1 counter-screen; O95372; recombinant LYPLA2, FP-Rh probe fluorescence polarization; inhibition, % at 5.9 µM; 320,000 compounds, 0.38% hits;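 active = inhibition above the screen-wide mean plus 3 SD, limit set per campaign, cut at about 26% in these data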;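 note: 0% = LYPLA2 with DMSO and 100% = wells lacking LYPLA2 enzyme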
Target sequence (O95372 whole entry, looked up): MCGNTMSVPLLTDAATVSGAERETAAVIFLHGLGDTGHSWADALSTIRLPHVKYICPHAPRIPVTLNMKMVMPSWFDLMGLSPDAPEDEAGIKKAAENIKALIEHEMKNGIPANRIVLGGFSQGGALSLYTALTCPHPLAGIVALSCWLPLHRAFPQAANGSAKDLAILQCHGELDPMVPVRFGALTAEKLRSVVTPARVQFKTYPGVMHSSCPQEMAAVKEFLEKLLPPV
LYPLA1 counter – counter-screen for PME1 inhibitors: inhibitors of human LYPLA1. O75608. recombinant LYPLA1, FP-Rh probe fluorescence polarization. inhibition, % at 5.9 µM. 320,000 compounds, 0.16% hits. AID 2174;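 active = inhibition above the mean of all tested compounds plus 3 SD, set per campaign, cut at about 14% in these data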;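 note: inhibitors block serine hydrolase probe labeling of LYPLA1 so polarization falls; 0% = enzyme with DMSO and 100% = wells lacking LYPLA1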
Target sequence (O75608 whole entry, looked up): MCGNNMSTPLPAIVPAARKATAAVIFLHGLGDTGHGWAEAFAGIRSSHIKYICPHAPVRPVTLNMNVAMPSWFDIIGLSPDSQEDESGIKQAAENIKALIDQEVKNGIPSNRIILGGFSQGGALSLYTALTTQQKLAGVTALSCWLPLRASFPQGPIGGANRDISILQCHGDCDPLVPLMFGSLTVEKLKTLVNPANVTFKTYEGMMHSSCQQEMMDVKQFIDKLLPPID
proCasp3 act – activators of human procaspase-3. activation, % at 8.5 µM. 330,000 compounds, 0.11% hits. P42574. recombinant procaspase-3 D3A, Ac-DEVD-pNA absorbance 405 nm;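 active = activation above the mean of all tested compounds plus 3 SD, cut at about 21% in these data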;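 note: 0% = DMSO alone and 100% = DMSO wells spiked with extra 5 µM PC-3 D3A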
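Assay system – Procaspase-3 D3A mutant · Benchmarks – DMSO low control, extra-enzyme high control · Technique – 405 nm absorbance of p-nitroaniline, reads at 0 and 120 min · Doses – 8.5 µM nominal · Measure – % activation between DMSO and enzyme-spiked controls · Also added – Ac-DEVD-pNA chromogenic peptide substrate · Schedule – 1 h compound preincubation, 2 h substrate hydrolysis at 25 °C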
PREPL confirm – human PREPL inhibition, confirmation | shares compounds with PREPL inhibitor | recombinant PREPL, fluorescence polarization activity probe | inhibition, % at 5.96 µM | 2,000 compounds, 67% hits;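 note: 0% = protein with DMSO and 100% = wells lacking protein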
Active calls of the source: *; . = no result given. An excerpt weighted towards active compounds, which were near 1% of everything screened. Cut-off read from the data, not from the text of the source, unless noted: active = inhibition above about 43%; inactive = the rest.

SMILES | procasp7 counter | PREPL inhibitor | LYPLA2 inh | LYPLA1 counter | proCasp3 act | PREPL confirm
CCOC(=O)N1CCN(CC(O)COCc2ccc(OC)c(OC)c2)CC1 (stereo not given) | 1 | 7 | 4 | 1 | -3 | .
Cc1ccc(S(=O)(=O)Nc2ccc3c(c2)CC(=O)N([C@H](C)CO)C[C@H](C)[C@H](CN(C)Cc2ccc4c(c2)OCO4)O3)cc1 | 5 | 51* | . | . | 5 | 53*
CCOc1ccc(OCC)c(NC(=O)CN2CCN(c3cc(C)ccc3C)CC2)c1 | 18 | 50* | 5 | 2 | 10 | 35
CC(=O)c1ccc(S(=O)(=O)N2CCN(C)CC2)cc1 | 4 | 10 | 5 | -1 | 3 | .
COc1ccc(NC(=O)N(CCCN(C)C)Cc2cc3cc(OC)ccc3[nH]c2=O)cc1 | -7 | 16 | 2 | 0 | 2 | .
c1ccc(CSc2ncnc3ccccc23)cc1 | -5 | 8 | 25 | 1 | 5 | .
Cc1cccc2nc(CSc3nnc(N)s3)cn12 | 9 | 0 | 5 | 2 | 0 | .
CN(C(=O)COC(=O)Cc1c[nH]c2ccccc12)c1c(N)n(Cc2ccccc2)c(=O)[nH]c1=O | 12 | 15 | 0 | 1 | 6 | .
Cc1ccc(C(=O)OCC(=O)N(CC(C)C)c2c(N)n(Cc3ccccc3)c(=O)[nH]c2=O)o1 | 13 | -6 | 2 | 3 | -5 | .
O=C(NCc1ccco1)c1ccc(F)c(S(=O)(=O)N2CCCCC2)c1 | -7 | 61* | -10 | -2 | -5 | 7
C/C(=N\Nc1nc2ccccc2s1)c1cccs1 | -12 | 45* | 8 | 1 | -3 | 51*
COc1ccc(OCCOc2ccc(S(=O)(=O)N3CCCC3)cc2C(N)=O)cc1 | 4 | 21 | 14 | 1 | -2 | .
COc1ccc2oc(C(=O)N3CCCc4ccccc43)c(C)c2c1 | -2 | 7 | -1 | 3 | -4 | .
CC(C)(C)[C@@H]1COC(=O)[C@@H](Cc2ccc(F)cc2)C/C=C\C[C@H](CC(=O)N(CCO)Cc2ccccc2)C(=O)N1 | 7 | 56* | . | . | 6 | 46*
CCC[C@@H](CN1CCC[C@H]1CN1C(N)=NC[C@@H]1Cc1ccccc1)N1C[C@@H]([C@H](C)CC)N(CCc2ccc(Cl)c(Cl)c2)C1=N | -4 | 43* | . | . | -6 | 31
CC(C)NC(=O)C(=O)NCC(c1ccc2c(c1)OCO2)N1CCOCC1 (stereo not given) | 2 | 3 | 0 | -2 | -4 | .
CCOC(=O)c1ccc[n+](C(C)C(=O)c2ccc(-c3ccccc3)cc2)c1 (stereo not given) | 4 | 61* | 4 | -1 | -3 | 48*
CNS(=O)(=O)c1cccc(C(=O)NNC(=O)CN(C)S(=O)(=O)c2ccc(Cl)cc2)c1 | 2 | 4 | 4 | 0 | 5 | .
COC(=O)[C@H]1[C@@H](C)N(Cc2ccccc2)C(=O)N[C@H]1c1ccccc1 | -4 | 6 | -1 | -2 | 4 | .
N=c1n(CCN2CCOCC2)c2ccccc2n1CC(O)COc1ccccc1 (stereo not given) | 7 | 30 | -1 | 2 | 6 | .
COc1cc(/C=C2/SC(=S)N(CC(=O)O)C2=O)ccc1OC(=O)c1cccs1 | -17 | 59* | -31 | -16 | 1 | 62*
COc1ccc(Cn2c(SCc3ccccc3C)nc3cc(OC)c(OC)cc3c2=N)cc1 | -3 | 62* | 2 | -2 | 0 | 59*
C/C(=N\Nc1nc(-c2ccccc2)cs1)c1cccs1 | -29 | 0 | 1 | 0 | -12 | .
Nc1ccccc1N=Nc1ccccc1N | -12 | 50* | 2 | 0 | 4 | 43*
CCOC(=O)C1CCN(Cc2cc(=O)oc3c(C)c(C)ccc23)CC1 | 7 | 44* | 4 | -1 | 6 | 35
CCCCCCSc1cccc(-c2nc3ccc(C)cn3c2NC2CCCCC2)c1 | -1 | 8 | 1 | 0 | 2 | .
Cc1ccc2nc3c(cc(C(=O)NCCc4ccccc4)c(=N)n3CCN3CCOCC3)c(=O)n2c1 | -14 | 45* | 0 | 2 | -9 | 42

Screening data: PubChem, The Scripps Research Institute Molecular Screening Center
